We go through eight molecules from paper PMC12752248 (BMC Biotechnology, 2025).

The target in data set [1] is T1, BJ6PAD (Bacillus subtilis, UniProt O07006).
T1 sequence (O07006 with tags, fused parts or gaps A39G/H105Y/L108V/E129D/F132Y/K134N/E136A/V138I/D139N/E142T/V143L/K146E): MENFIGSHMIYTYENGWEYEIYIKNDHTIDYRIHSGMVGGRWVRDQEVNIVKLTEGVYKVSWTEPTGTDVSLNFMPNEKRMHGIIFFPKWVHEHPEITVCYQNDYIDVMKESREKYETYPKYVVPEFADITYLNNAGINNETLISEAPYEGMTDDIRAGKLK
The experiment in a line: Effects of metal ions and chemical reagents on enzyme activity, BJ6PAD. The format is biochemical, Bacillus subtilis J6. Particulars: 60 min incubation, no additive = 100%. In outline:
(§1)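 His-tagged enzyme was expressed in E. coli BL21(DE3) and Ni-agarose purified. It was incubated 60 min with each metal ion (K⁺, Mg²⁺, Ca²⁺, Fe²⁺, Mn²⁺, Cu²⁺, Zn²⁺), EDTA, SDS or Triton X-100 at final concentrations of 1 or 5 mmol/L. Activity was then assayed in 50 mmol/L citrate-Na₂HPO₄ pH 6.0 at 37 ℃ for 5 min, stopped with methanol, with residual substrate by C18 HPLC at 280 nm. Done in triplicate.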

Data set [2] deals with T2, BJ6PAD-N (Bacillus subtilis, UniProt O07006).
T2 sequence (O07006 with tags, fused parts or gaps A39G/H105Y/L108V/E129D/F132Y/K134N/E136A/V138I/D139N/E142T/V143L/K146E): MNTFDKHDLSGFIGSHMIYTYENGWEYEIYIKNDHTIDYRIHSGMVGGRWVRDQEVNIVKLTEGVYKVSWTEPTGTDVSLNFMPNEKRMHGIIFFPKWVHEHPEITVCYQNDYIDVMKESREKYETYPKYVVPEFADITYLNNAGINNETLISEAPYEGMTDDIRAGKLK
The experiment in a line: Effects of metal ions and chemical reagents on enzyme activity, BJ6PAD-N. The format is biochemical, Bacillus subtilis J6. Particulars: 60 min incubation, no additive = 100%. In short, it runs like this:
as §1

The target in data set [3] is T1, BJ6PAD. The experiment in a line: Enzymatic kinetic parameters. The class given is biochemical, Bacillus subtilis J6.
For data set [4], the target named is T2, BJ6PAD-N. The experiment in a line: Isothermal titration calorimetry of enzyme-substrate interaction, BJ6PAD-N. The format is binding, Bacillus subtilis J6. In short, it runs like this:
(§2)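 Ni-purified His-tagged enzyme, eluted in […] buffer pH 7.9–8.1, was placed in the cell at 0.02 mmol/L. Each of four phenolic acid substrates (0.2 mmol/L in the same buffer) was in the syringe. All solutions were degassed 10 min. Twenty 2 µL injections were given 150 s apart at 37 °C with 350 rpm stirring. Thermodynamic parameters came from an independent-site model fit, in triplicate.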
(In ITC the heat of successive injections is recorded.)

Data set [5] addresses T2, BJ6PAD-N. The experiment in a line: Enzymatic kinetic parameters. The format is biochemical, Bacillus subtilis J6.
Data set [6] has as its target T1, BJ6PAD. The experiment in a line: Specific enzyme activity towards phenolic acid substrates, BJ6PAD. The class given is biochemical, Bacillus subtilis J6. Particulars: 37 ℃, pH 6.0; pCA, FA, CafA 10 mmol/L, SA 6 mmol/L. In outline:
(§3)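 Both purified His-tagged enzymes were reacted at 37 ℃ in 50 mmol/L citrate-Na₂HPO₄ pH 6.0 for 5 min with three hydroxycinnamic acids at 10 mmol/L or sinapic-type acid at 6 mmol/L. Reactions were stopped with methanol, with an enzyme-free buffer control. Remaining substrate was measured by C18 HPLC at 280 nm. One IU is 1 µmol substrate converted/min; protein was by BCA, giving IU/mg. Done in triplicate.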

In data set [7] the test system is BJ6PAD-N. The experiment in a line: Specific enzyme activity towards phenolic acid substrates, BJ6PAD-N. The class given is biochemical, Bacillus subtilis J6. Particulars: BJ6PAD-N vs BJ6PAD. In short, it runs like this: as §3
The target in data set [8] is T2, BJ6PAD-N. Described as above. Conditions: 37 ℃, pH 6.0; pCA, FA, CafA 10 mmol/L, SA 6 mmol/L. The format is biochemical, Bacillus subtilis J6. In outline: as §3
Data set [9] addresses T1, BJ6PAD. The experiment in a line: Isothermal titration calorimetry of enzyme-substrate interaction, BJ6PAD. The class given is binding, Bacillus subtilis J6. In outline: as §2
Data set [10] concerns BJ6PAD-N. The experiment in a line: Enzymatic kinetic parameters. The class given is biochemical, Bacillus subtilis J6. Particulars: BJ6PAD-N vs BJ6PAD.
Substrate in data set [11]: O=C(O)C=Cc1ccc(O)cc1
The experiment in a line: Enzymatic kinetic parameters. Particulars: pH 6.0. The format is biochemical, Bacillus subtilis J6.

The term Km denotes the substrate concentration at which the rate is half of its maximum. For orientation: Vmax means the top rate of the reaction or transport when substrate is in excess. As a reminder, the kcat is the number of substrate molecules converted per active site and unit of time at saturation. Broadly, the Kd is the free concentration of one partner at which half of the binding sites on the other are occupied at equilibrium, for simple one-to-one binding. One may read the kcat/Km as the second-order rate constant that governs catalysis at low substrate concentration.

Read-outs that look alike come from different tables or passages of the source. Marks after values point to notes of the source that are not given here.

Turning to `[K+]` [K^+], the Residual enzyme activity on BJ6PAD [1] (1 mmol/L additive) is recorded as 104.96 ± 0.24^b %; at BJ6PAD [1] (5 mmol/L additive) it was 98.61 ± 1.46^b %; on BJ6PAD-N [2] (1 mmol/L additive), 96.63 ± 2.16^a %; at BJ6PAD-N [2] (5 mmol/L additive), 89.61 ± 1.14^a %.

In the case of `CCCCCCCCCCCCOS(=O)(=O)[O-].[Na+]` [SDS, sodium dodecyl sulfate], the figures for the Residual enzyme activity at BJ6PAD [1] (1 mmol/L additive) and at BJ6PAD-N [2] (1 mmol/L additive) were 67.75 ± 1.3^a % and 80.5 ± 0.91^b %, respectively.

In the case of `O=C(O)/C=C/c1ccc(O)c(O)c1` [caffeic acid], at BJ6PAD [3], the Michaelis-Menten constant (Km) stood at 3.54 ± 1.05 mM, the Vmax was 137.1 ± 8.87^b IU/mg and the kcat was 43.67 ± 3.61^b s^− 1. The Kd at BJ6PAD-N [4] turned out to be 7 µM. At BJ6PAD-N [4] (ITC, 37 °C), this molecule came in with a ΔG of -30.51 kJ/mol, a ΔH of -62.34 kJ/mol and a ΔS of -0.10 kJ/mol·K. At BJ6PAD-N [5], the Km was 3.03 ± 0.12 mM, the Vmax is 139.3 ± 5.70^ab IU/mg and the kcat is 46.39 ± 1.55^ab s^− 1. On BJ6PAD [6], the Specific enzyme activity is reported as 92.34 ± 0.57^b IU/mg. Moreover, the “Increase of specific enzyme activity of BJ6PAD-N compared with BJ6PAD” value (shortened to “Increase … with BJ6PAD”) in the data set with BJ6PAD-N [7] came to 9.25%. Besides, the Specific enzyme activity at BJ6PAD-N [8] was 100.88 ± 3.71^a IU/mg. The Kd at BJ6PAD [9] was 4.23 µM. Further, on BJ6PAD [9] (ITC, 37 °C), the ΔG is -31.89 kJ/mol and the ΔH is -35.33 kJ/mol.

For `COc1cc(/C=C/C(=O)O)ccc1O` [ferulic acid], at BJ6PAD [3], the Km is 4.62 ± 0.01 mM, the maximal velocity (Vmax) is on record as 229.73 ± 4.95^b IU/mg and the kcat is reported as 73.17 ± 1.29^b s^− 1. On BJ6PAD-N [4] (ITC, 37 °C), this molecule showed a Kd of 59.4 µM, a ΔG of -25.17 kJ/mol, a ΔH of -2.63 kJ/mol and a ΔS of 0.07 kJ/mol·K. Also, at BJ6PAD-N [5], the Km was determined as 8.42 ± 0.19 mM, the Vmax was 337.97 ± 7.10^a IU/mg and the kcat is reported as 112.54 ± 1.93^a s^− 1. In addition, at BJ6PAD [6], the Specific enzyme activity is 150.85 ± 2.15^b IU/mg. The “Increase … with BJ6PAD” value in the data set on BJ6PAD-N [7] was determined as 18.37%. Also, the Specific enzyme activity at BJ6PAD-N [8] was 178.56 ± 1.58^a IU/mg. Besides, at BJ6PAD [9] (ITC, 37 °C), the dissociation constant (Kd) turned out to be 1.25 µM, the ΔG is on record as -35.08 kJ/mol, the ΔH is on record as -21.48 kJ/mol and the ΔS was determined as 0.04 kJ/mol·K.

As to `O=C(O)/C=C/c1ccc(O)cc1` [p-coumaric acid], the figures for the Kd on BJ6PAD-N [4] and on BJ6PAD [9] were 16.3 µM and 12.8 µM, respectively. For the same molecule, the ΔG on BJ6PAD-N [4] (ITC, 37 °C) was -28.50 kJ/mol; at BJ6PAD [9] (ITC, 37 °C), -28.94 kJ/mol. The ΔH is on record as -6.05 kJ/mol on BJ6PAD-N [4] (ITC, 37 °C) and -61.55 kJ/mol at BJ6PAD [9] (ITC, 37 °C). The ΔS at BJ6PAD-N [4] (ITC, 37 °C) is reported as 0.07 kJ/mol·K. Besides, the Specific enzyme activity at BJ6PAD [6] was 209.82 ± 1.41^b IU/mg; at BJ6PAD-N [8] it was 248.96 ± 1.59^a IU/mg. For the same molecule, in the data set on BJ6PAD-N [7], the “Increase … with BJ6PAD” value came out at 18.65%.

`COc1cc(/C=C/C(=O)O)cc(OC)c1O` [sinapic acid]: at BJ6PAD [3], the Km was determined as 4.19 ± 1.13 mM, the Vmax is listed as 35.02 ± 6.03^a IU/mg and the turnover number (kcat) was 11.15 ± 1.57^a s^− 1. Moreover, on BJ6PAD-N [4] (ITC, 37 °C), binding was put at a Kd of 7.02 µM, the ΔG is -30.70 kJ/mol, the ΔH is reported as -0.41 kJ/mol and the ΔS is 0.10 kJ/mol·K. Moreover, in the data set with BJ6PAD-N [10], the “Decrease in Km value of BJ6PAD-N compared with BJ6PAD” value was determined as 70.17% and the “Increase of catalytic efficiency (kcat/Km) of BJ6PAD-N over BJ6PAD” value was determined as 1.93 fold. On BJ6PAD-N [5], the Km turned out to be 1.25 ± 0.11 mM, the Vmax is 29.48 ± 1.23^a IU/mg and the kcat was 9.82 ± 0.33^a s^− 1. In addition, the Specific enzyme activity at BJ6PAD [6] was 17.37 ± 0.64^b IU/mg. Further, in the data set on BJ6PAD-N [7], the “Increase … with BJ6PAD” value was 34.83%. Further, at BJ6PAD-N [8], the Specific enzyme activity is 23.42 ± 0.02^a IU/mg. Also, at BJ6PAD [9] (ITC, 37 °C), the Kd is 19.3 µM, the ΔG is on record as -27.94 kJ/mol and the ΔH is listed as -42.87 kJ/mol.

B1: BJ6PAD (Bacillus subtilis subsp. subtilis str. 168) (protein)
chain: T1 sequence (O07006 with tags, fused parts or gaps A39G/H105Y/L108V/E129D/F132Y/K134N/E136A/V138I/D139N/E142T/V143L/K146E)
Consider B1, for which, in [11], the Km is 6.87 ± 0.36^b mmol/L, the maximal velocity (Vmax) is 335 ± 5.45 µmol/min/mg, the kcat worked out at 107 ± 1.42 s⁻¹ and the kcat/Km is 15600 ± 1070 M⁻¹ s⁻¹.

B2: BJ6PAD-N (Bacillus subtilis subsp. subtilis str. 168) (protein)
chain: T2 sequence (O07006 with tags, fused parts or gaps A39G/H105Y/L108V/E129D/F132Y/K134N/E136A/V138I/D139N/E142T/V143L/K146E)
On to B2, for which, in data set [11], the Km is on record as 11.85 ± 0.56^a mmol/L, the maximal velocity (Vmax) worked out at 536.4 ± 2.55 µmol/min/mg, the kcat was 179 ± 3.41 s⁻¹ and the kcat/Km was 15070 ± 80 M⁻¹ s⁻¹.
